# Assay results pooled from the literature.
# Compare with care: the assays were run in different laboratories.
SMILES,species,sample,route,dose,time,notes,concentration
NC(=O)C(c1ccccc1)(c1ccc(F)cc1)c1ccc(F)cc1,female Lewis rat,brain,intraperitoneal,50 mg/kg,1 h,single dose,43 µM
Cc1noc(C)c1Cn1cc(N2C(=O)N(Cc3cccc(O)c3)C(C)(C)C2=O)cn1,male Sprague-Dawley rat,plasma,oral,100 mg/kg,24 h,single dose,0 ng/mL
COc1nc(-c2cc(C)c(N[C@@H](C)c3cc(F)cc(F)c3)nn2)ccc1-n1cnc(C)c1,male Sprague-Dawley rat,CSF,oral,50 mg/kg,4 h,"multiple doses, once daily",301 ng/mL
COc1cccc(-c2n[nH]c(SCc3ccccn3)n2)c1OC,male Sprague-Dawley rat,plasma,oral,30 mg/kg,2 h,single dose,9750 ng/mL
CCc1cc(-c2noc(-c3cc(OC)nc(C4CCCC4)c3)n2)cc(C)c1OC[C@@H](O)CO,Wistar rat,plasma,oral,3 mg/kg,3 h,single dose,235 ng/mL
Cc1ccc(-c2cc(C(F)(F)F)nn2-c2ccc(S(N)(=O)=O)cc2)cc1,male Sprague-Dawley rat,blood,oral,20 mg/kg,4 h,,6.36 µM
COc1ccc(C)c2sc(NC(=O)c3ccncc3)nc12,rat,brain,oral,10 mg/kg,1 h,,~10 µM
COc1ccc2c(=O)n(C)c(-c3ccccc3)nc2c1,male Sprague-Dawley rat,spleen,oral,30 mg/kg,4 h,,6.13 ng/mL
CCOC(=O)[C@@]12C[C@@H]1[C@@H](n1ccc3c(NC)nc(C#Cc4ccc(Cl)s4)nc31)[C@H](O)[C@@H]2O,male Sprague-Dawley rat,plasma,oral,1 mg/kg,1 h,,9.55 ng/mL
Cc1noc(C)c1Cn1cc(N2C(=O)CN(Cc3cccc(O)c3)C2=O)cn1,male Sprague-Dawley rat,plasma,oral,100 mg/kg,4 h,,42.5 ng/mL
